Assay results gathered from unrelated publications.
Lines come from different studies, so protocols differ.
OfChi-h: Chitinase (OfChi-h, Ostrinia furnacalis, UniProt Q4AE59)
HDAC7: Histone deacetylase 7 (HDAC7, Homo sapiens, UniProt Q8WUI4)
WDR5: WD repeat-containing protein 5 (WDR5, Homo sapiens, UniProt P61964)
PRKCE: Protein kinase C epsilon type (PRKCE, Homo sapiens, UniProt Q02156)

Structure (SMILES)	target	assay	conditions	measurement	value
CCCCc1ccc(CNc2nc(N(C)C)nc(N(C)C)c2/N=N/c2ccc(Cl)cc2)cc1	OfChi-h	enzyme activity, inhibitor, fluorescence	1 µM	inhibition	91.9%
O=C(NO)c1cc(F)cc(OS(=O)(=O)Oc2ccccc2)c1	HDAC7	enzyme activity, inhibitor, fluorescence	10 µM	inhibition	47%
C[C@@H]1CN(c2ccc(-c3cc(C(=O)NCCOCCOCCOCCOCCNC(=O)Cn4cc(-c5[nH]cc(C(=O)N[C@@H](CC(N)=O)c6ccc(F)c(Cl)c6)c5-c5ccc(Cl)cc5F)cn4)ccc3F)cc2NC(=O)c2c[nH]c(=O)cc2C(F)(F)F)C[C@H](C)N1C	WDR5	thermal stability, DSF	5.5 µM	ΔTm	13.4 °C
COc1cc(-c2cncc3c2CN(C)Cc2cc(N4CCNCC4)ccc2-3)cc(OC)c1OC	G protein-coupled receptor kinase 6 (GRK6, Homo sapiens, UniProt P43250)	enzyme activity, inhibitor	1 µM	remaining activity	112%
Cc1cc([C@@H](C)Nc2ccccc2C(=O)O)c2nc(N3CCC(F)(F)CC3)c(C#N)c(=O)n2c1	PRKCE	binding, competition with immobilised ligand	1 µM	remaining binding	100%
C=CS(=O)(=O)c1ccc(Nc2nc(OCC3CCCCC3)c3nc[nH]c3n2)cc1	Gasdermin-D (GSDMD, Homo sapiens, UniProt P57764)	binding, BLI	–	koff	0.0439 s⁻¹
O=C(NO)c1cncc(OS(=O)(=O)Oc2ccc(C(F)(F)F)cc2)c1	HDAC7	enzyme activity, inhibitor, fluorescence	10 µM	inhibition	49%
O=C(O)CNc1cccc(CN(Cc2ccc(-n3cccn3)cc2)S(=O)(=O)c2cccnc2)n1	Beta-2 adrenergic receptor (ADRB2, Homo sapiens, UniProt P07550)	ligand displacement, radioligand	10 µM	inhibition	12%
CC(C)Oc1ccc(S(=O)(=O)c2ccc(Oc3cc(OCC(N)=O)c(C(=O)C(Cl)Cl)cc3[N+](=O)[O-])cc2)cc1	[Pyruvate dehydrogenase (acetyl-transferring)] kinase isozyme 3, mitochondrial (PDK3, Homo sapiens, UniProt Q15120)	enzyme activity, inhibitor, ATP luminescence	10 µM	inhibition	27.9%
C[C@@H]1CN(c2ccc(-c3cc(C(=O)NCCOCCOCCOCCOCCOCCOCCNC(=O)/C=C/c4[nH]cc(C(=O)N[C@@H](CC(N)=O)c5ccc(F)c(Cl)c5)c4-c4ccc(Cl)cc4F)ccc3F)cc2NC(=O)c2ccc(F)cc2C(F)(F)F)C[C@H](C)N1C	WDR5	thermal stability, DSF	5.5 µM	ΔTm	5.9 °C
COc1ccc(S(=O)(=O)N(CC(=O)NO)CC(C)C)cc1	72 kDa type IV collagenase (MMP2, Homo sapiens, UniProt P08253)	enzyme activity, inhibitor	0.5 µM	inhibition	60.9%
CN(C)c1nc(NCc2ccc(OC(F)(F)F)cc2)c(/N=N/c2ccc(Cl)cc2)c(N(C)C)n1	OfChi-h	enzyme activity, inhibitor, fluorescence	1 µM	inhibition	85%
C=CC(=O)N1CCC(COCC(=O)N2CCN(c3nc(-c4cnc(N)nc4C(F)F)nc(N4CCOC[C@@H]4C)n3)CC2)CC1	Cyclin-dependent kinase-like 3 (CDKL3, Homo sapiens, UniProt Q8IVW4)	binding, competition with immobilised ligand	1 µM	remaining binding	100%
CNc1ncc2c(/C=C/C(=O)N3CCC(OC)CC3)nn(Cc3cccc(C(F)(F)F)c3)c2n1	PRKCE	enzyme activity, inhibitor, radiometric	1 µM	remaining activity	99%
